The structures appear in SMILES notation. The whole screen tested about 310,000 compounds, of which about 1,100 (0.35%) were called active.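 How the source made its calls: active means fluorescence ratio B-score, a plate-corrected score, at least three library SD, with initial intensity B-score within 5 SD; inactive means the rest.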 What follows is part of a selection rich in actives, with near analogues and random picks from the rest.

Sequence of Potassium voltage-gated channel subfamily KQT member 1 (Homo sapiens) (P51787 whole entry, looked up): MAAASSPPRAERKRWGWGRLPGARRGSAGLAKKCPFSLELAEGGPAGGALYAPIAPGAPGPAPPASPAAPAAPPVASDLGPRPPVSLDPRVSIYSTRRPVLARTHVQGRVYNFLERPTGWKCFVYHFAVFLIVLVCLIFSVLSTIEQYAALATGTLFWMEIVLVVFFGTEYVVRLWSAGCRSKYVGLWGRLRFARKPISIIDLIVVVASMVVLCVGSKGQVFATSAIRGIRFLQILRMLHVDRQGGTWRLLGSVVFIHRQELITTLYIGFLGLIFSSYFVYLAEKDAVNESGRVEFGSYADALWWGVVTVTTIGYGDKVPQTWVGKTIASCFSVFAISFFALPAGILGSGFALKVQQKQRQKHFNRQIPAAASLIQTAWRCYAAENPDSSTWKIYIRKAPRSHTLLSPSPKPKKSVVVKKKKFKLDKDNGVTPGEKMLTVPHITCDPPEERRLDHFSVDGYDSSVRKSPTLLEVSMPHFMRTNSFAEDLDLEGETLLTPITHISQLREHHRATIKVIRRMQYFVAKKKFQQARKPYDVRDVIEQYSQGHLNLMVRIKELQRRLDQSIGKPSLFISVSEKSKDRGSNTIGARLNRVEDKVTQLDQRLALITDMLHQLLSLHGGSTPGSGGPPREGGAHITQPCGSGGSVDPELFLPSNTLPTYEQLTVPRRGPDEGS

This assay concerns the target Potassium voltage-gated channel subfamily KQT member 1 (Homo sapiens) (UniProt P51787). The assay is described as follows: potentiators or activators of KCNQ1 channel, primary screen, cell-based, thallium flux, high-throughput (AID 2648). The conditions noted are these: CHO-K1 KCNQ1, thallium flux FluxOR fluorescence, at 10 µM; active compounds read high. Put shortly: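 Doses: Single concentration per compound, DMSO matched to controls | Test system: KCNQ1-transfected CHO-K1 cells | Timing: 90 min dye loading and 20 min compound exposure, both at room temperature | Measured by: Kinetic FluxOR thallium fluorescence, 10-s 1-Hz baseline, 110-s post-stimulus read | Medium: Assay buffer with matched DMSO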
For `Cc1cccc(NC(=O)c2ccc([N+](=O)[O-])o2)c1`, the B-score entry was “inactive”.
For `CN(CC(=O)Nc1ccc(Cl)cc1)C(=O)CNC(=O)c1ccc2ccccc2c1`, the B-score result was “inactive”.
`Cc1ccc(C(=O)CN2C(=O)NC3(CCc4ccccc43)C2=O)c(C)c1` (configuration not stated): the B-score entry was “inactive”.
Take `OC(CNC1CCCC1)COc1ccc(F)cc1` (configuration not stated): the B-score entry is “inactive”.
Regarding `CC(=O)NS(=O)(=O)c1ccc(NC(=O)/C=C/c2ccccc2Cl)cc1`, the B-score entry is “inactive”.
Regarding `COC(=O)Cn1c2ccc(C)cc2c2nc(C)sc21`, the B-score result was “inactive”.
Regarding `Clc1cccc(N=C2NN=C(c3ccc4c(c3)OCCO4)CS2)c1`, the B-score result was “inactive”.
`O=C(CNS(=O)(=O)c1ccc(Br)s1)NCc1ccc2c(c1)OCO2`: the B-score result is “inactive”.
As to `COc1ccc(-n2cc(-c3ccccc3)c3c(=S)nc[nH]c32)cc1`, the B-score is 8 (active).
In the case of `CC(C)C(=O)Nc1ccc(C(=O)NNC(=O)c2cccs2)cc1`, the B-score result was “inactive”.
Consider `Cc1ccc(O)c(NC(=O)COc2cc(C)ccc2C)c1`, for which the B-score result was “inactive”.
On to `[O-][n+]1c2c(nn1-c1ccc(Cl)c(Cl)c1)-c1nonc1CC2`, for which the B-score entry is “inactive”.
Regarding `COCCNC(=O)CSc1nc2sccc2c(=O)n1-c1ccccc1`, the B-score entry is “inactive”.
With `COC(=O)C1=C(C(=O)OC)[C@@H]2N(C)c3ccccc3[C@@]23C[C@@H](C(=O)OC)N(C(=O)c2ccco2)C3=N1`, the B-score result is “inactive”.
For the compound `CCn1c(O)c(N=NC2=NC(=O)CS2)c2cc(C)ccc21`, the B-score was 11 (active).
For the compound `CCOC(=O)c1sc(=S)n2c1[nH]c(=O)c1ccc(C(=O)OC)cc12`, the B-score was 59 (active).
With `CN1CCN(S(=O)(=O)c2ccc(NC(=S)NC(=O)C3CC3)cc2)CC1` the entry was “inactive”.
As to `Cc1ccn2c(=O)c(C(=O)NCCC3=CCCCC3)c(O)nc2c1`, the B-score entry is “inactive”.
With `O=C(NCCN1CCOCC1)[C@H](Cc1ccccc1)N1C(=O)c2ccccc2C1=O`, the B-score is 11 (active).
For `COc1cccc(NC(=S)NC(=O)c2c(Cl)c(C)nn2C)c1`, the B-score was 8 (active).
As for `Cc1ccc2sc(N(CCN(C)C)C(=O)/C=C/c3cccs3)nc2c1C`, the B-score entry is “inactive”.
With `CSc1ncccc1C(=O)Nc1ccc(C)cn1`, the B-score result is “inactive”.
As for `FC(F)(F)c1ccc(CN2C[C@@H]3C(c4ccccc4)C4(c5ccccc5)CC3(C4)[C@H]2c2ccccc2)cc1` (some centres not stated), the B-score result was “inactive”.
For `COCCNC(=O)CCCN1C(=O)c2ccccc2Sc2ncccc21`, the B-score result is “inactive”.
As for `O=C1NC(c2ccccc2)CCC1(Cl)Cl` (configuration not stated), the B-score entry was “inactive”.
`COC(=O)C1CCN(C(=O)c2ccc3oc(Cc4ccc(Cl)cc4)nc3c2)CC1`: the B-score result was “inactive”.
With `CCN(CC)S(=O)(=O)c1ccc(NC(=O)c2cccnc2Cl)c(NC(=O)c2cccnc2Cl)c1` the figure was 13 (active).
Take `CCCOc1ccc(C(=O)C(CCC(CNCC)C(=O)c2ccc(OCCC)cc2)CNCC)cc1` (configuration not stated): the B-score result was “inactive”.
On to `O=C1/C(=C\Nc2ccccc2)CCN1c1ncccn1`, for which the B-score entry was “inactive”.
Turning to `CCO[C@H]1OC(C(=O)Nc2ccccc2)=C[C@@H](C2CC2)[C@@H]1CCCO`, the B-score entry is “inactive”.
On to `CCn1c(O)c(N=NC(=O)c2cccc(S(=O)(=O)N3CCCCC3)c2)c2ccccc21`, for which the B-score entry was “inactive”.
As for `CN(Cc1cccs1)C(=O)Cc1c[nH]c2ccccc12`, the B-score result was “inactive”.
`COc1cccc2sc(N(CCCN(C)C)C(=O)C(c3ccccc3)c3ccccc3)nc12`: the B-score entry was “inactive”.
The result for `COc1ccc(OC)c(CCNC(=O)c2nn(C)c3c2CS(=O)(=O)c2ccccc2-3)c1` reads “inactive”; that for `Cc1ccc(CNC(=O)[C@@H](NC(=O)Cc2ccccc2)C(C)C)cc1`, “inactive”.
As to `CCOc1ccc(C(c2c(C)[nH][nH]c2=O)c2c(C)[nH][nH]c2=O)cc1OCC`, the B-score result is “inactive”.
In the case of `O=C1N[C@@H](Cc2ccccc2)C(=O)N2[C@H]1C[C@]1(Br)c3ccccc3N(S(=O)(=O)c3ccccc3)[C@H]21`, the B-score entry was “inactive”.
With `O=C(c1ccc(F)cc1)c1cn(Cc2ccc(F)cc2)c2cc3c(cc2c1=O)OCCO3`, the B-score entry is “inactive”.
Consider `COc1cc2ccccc2cc1C(=O)N(CCN(C)C)c1nc2c(F)cccc2s1`, for which the B-score entry was “inactive”.
The result for `O=c1[nH]cnc2c1c(-c1ccccc1)cn2-c1ccc(F)cc1` reads “inactive”.
Regarding `CCCCn1c(=S)[nH]c2ccccc2c1=O`, the B-score was 18 (active).
With `Cc1ccc(S(=O)(=O)N(C)C)cc1NC(=O)COC(=O)/C=C/c1cccs1` the entry was “inactive”; with `COc1ccc(N(CC(=O)NCc2ccc(F)cc2)C(=O)CCC(=O)Nc2nccs2)cc1`, “inactive”.
Turning to `Cc1ccc(O)c(NC(=S)NC(=O)COc2ccc(Br)cc2)c1`, the B-score is 8 (active).
Take `NC(=O)Cc1ccc2c(c1)[nH]c1ccccc12`: the B-score result is “inactive”.
`C=CCn1c(Cn2nnc3ccccc32)nnc1SCC(=O)N/N=C/c1cc(Br)cc(OC)c1O`: the B-score result was “inactive”.
For `CC(C)NC(=O)C(c1ccc(F)cc1)N(C(=O)CCC(=O)Nc1ccccn1)c1ccccc1F` (configuration not stated), the B-score result was “inactive”.
The result for `C/C(=N\NC(=S)Nc1ccc(C)cc1)c1cc2ccccc2o1` reads 28 (active).
Turning to `COc1cccc2sc(N(CCCN(C)C)C(=O)CCS(=O)(=O)c3ccccc3)nc12`, the B-score is 8 (active).
For `Cc1cccn2cc(-c3cccc(S(=O)(=O)N4CCCCC4)c3)nc12`, the B-score result was “inactive”.
On to `COc1cc(Br)cc(/C=N/c2ncn[nH]2)c1O`, for which the B-score is 12 (active).
In the case of `COc1ccc(-n2c(-c3ccc(OC)c(OC)c3)n[nH]c2=S)cc1`, the B-score result was “inactive”.
Turning to `O=C(COc1cc2oc(=O)c3c(c2cc1Cl)CCC3)NCCCN1CCOCC1`, the B-score entry was “inactive”.
Take `FC(F)(F)Oc1ccc(NC(=S)NCc2ccccc2)cc1`: the B-score entry was “inactive”.
Consider `CC(CC(=O)Nc1ccccc1)n1ccnc1` (configuration not stated), for which the B-score entry is “inactive”.
With `COc1cc(C(=O)NCC(=O)NCCSc2ccc(Br)cc2)cc(OC)c1OC`, the B-score entry is “inactive”.
For `O=C(CCN1C(=O)c2ccccc2C1=O)NCCN1CCOCC1`, the B-score entry was “inactive”.
On to `CCCc1ccc(OCCNC(=O)c2ccco2)cc1`, for which the B-score entry is “inactive”.
Consider `Cc1ccc(NC2CCCN(C(=O)CCC3(C)CC3)C2)cc1C` (configuration not stated), for which the B-score entry is “inactive”.
For `CCOC(=O)c1c(NC(=S)NC)sc2c1CCCC2`, the B-score was 77 (active).
`Cc1cccc(C(=O)Nc2ccc(C(=O)/C=C/c3cccs3)cc2)c1`: the B-score entry was “inactive”.
Regarding `CC1CCN(S(=O)(=O)c2ccc3c(ccn3CC(=O)O)c2)CC1`, the B-score entry was “inactive”.
As to `CCn1c(=S)[nH]c2sc3c(c2c1=O)CCCCC3`, the B-score is 92 (active).
With `CCN(CC)N=Nc1cccc(NC(C)=O)c1`, the B-score entry is “inactive”.
The result for `CCc1ccc(NC(=O)COC(=O)c2cccs2)cc1` reads “inactive”; that for `Cc1nnc(Nc2ccccc2F)s1`, “inactive”; that for `CC1=C/C(=N\OS(=O)(=O)c2ccccc2)C=CC1=O`, 9 (active).
Regarding `COC(=O)c1sccc1NC(=O)COc1ccc(Cl)cc1`, the B-score entry is “inactive”.
With `O=C(Nc1ccc2ccccc2c1)/C(=C/c1cccc(Br)c1)NC(=O)c1ccco1`, the B-score result was “inactive”.
With `O=C(N1CCCCC1)N1CCN(C(=O)N2CCCCC2)CC1`, the B-score is 10 (active).
On to `Oc1ccc(Br)cc1C=Nc1ccc2[nH]ncc2c1`, for which the B-score result was “inactive”.
Regarding `COc1cccc2sc(Nc3nc(C)c(C(C)=O)s3)nc12`, the B-score result is “inactive”.

(Values after PubChem BioAssay AID2648 (Johns Hopkins Ion Channel Center, 2010).)
